Laboratory results: article PMC4448975 (Pharmacology Research & Perspectives, 2015)
One block for each compound: values may come before it.

What was measured:
human ADA2 = biological target: T1, human ADA2 (Homo sapiens, UniProt Q9NZK5); experiment: Deamination of substrates in ADA2-expressing HEK293 cells; format: biochemical; details: compared with Mock cells; substance = substrate
T1 sequence (Q9NZK5 30-511): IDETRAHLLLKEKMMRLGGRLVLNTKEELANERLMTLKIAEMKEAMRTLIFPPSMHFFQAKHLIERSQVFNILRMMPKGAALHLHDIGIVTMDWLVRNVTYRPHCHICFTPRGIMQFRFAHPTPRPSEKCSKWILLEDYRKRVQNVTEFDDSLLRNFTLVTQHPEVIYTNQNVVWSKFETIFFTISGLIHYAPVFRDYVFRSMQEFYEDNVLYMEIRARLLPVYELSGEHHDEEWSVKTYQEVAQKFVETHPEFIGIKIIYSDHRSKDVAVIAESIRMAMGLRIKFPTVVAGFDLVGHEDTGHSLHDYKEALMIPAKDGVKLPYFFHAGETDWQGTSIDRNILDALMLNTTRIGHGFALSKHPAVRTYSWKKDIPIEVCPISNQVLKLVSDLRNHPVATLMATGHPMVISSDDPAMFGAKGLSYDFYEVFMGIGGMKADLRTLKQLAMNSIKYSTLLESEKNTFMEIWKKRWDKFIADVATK

Jurkat cells = experiment: Cell viability; format: cell-based, human; details: 24 h, MTT
Outline: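 Jurkat cells kept in RPMI-1640 with 10% FBS, penicillin–streptomycin, NaHCO3 and glutamine at 37°C, 5% CO2. Cells were seeded at 1 × 10^4 per well. […] Viability was read by MTT kit. Mean ± SD of three independent determinations; ANOVA with Dunnett's test.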

[1] = biological target: T2, ADA1 in Jurkat cell homogenates (Homo sapiens, UniProt P00813); experiment: Inhibition of cordycepin deamination in Jurkat cell homogenates; format: biochemical; details: substrate 100 μmol/L, inhibitor 50 μmol/L
T2 sequence (P00813 1-363): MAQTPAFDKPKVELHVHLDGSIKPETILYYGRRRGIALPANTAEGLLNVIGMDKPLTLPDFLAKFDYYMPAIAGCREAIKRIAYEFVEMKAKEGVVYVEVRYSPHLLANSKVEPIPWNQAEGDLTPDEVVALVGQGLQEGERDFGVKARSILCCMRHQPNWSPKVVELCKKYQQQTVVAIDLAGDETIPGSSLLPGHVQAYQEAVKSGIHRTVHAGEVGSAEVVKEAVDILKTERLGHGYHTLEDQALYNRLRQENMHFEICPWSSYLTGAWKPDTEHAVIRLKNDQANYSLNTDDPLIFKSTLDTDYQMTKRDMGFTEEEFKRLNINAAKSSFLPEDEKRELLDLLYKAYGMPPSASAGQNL

[2] = biological target: T3, ADA in mouse erythrocytes (Mus musculus, UniProt P03958); experiment: Inhibition of ADA-catalyzed deamination in mouse erythrocytes; format: biochemical; details: for inhibition at 100 µM: read-out: inhibition of the enzyme activity (deamination of cordycepin)
T3 sequence (P03958 1-352): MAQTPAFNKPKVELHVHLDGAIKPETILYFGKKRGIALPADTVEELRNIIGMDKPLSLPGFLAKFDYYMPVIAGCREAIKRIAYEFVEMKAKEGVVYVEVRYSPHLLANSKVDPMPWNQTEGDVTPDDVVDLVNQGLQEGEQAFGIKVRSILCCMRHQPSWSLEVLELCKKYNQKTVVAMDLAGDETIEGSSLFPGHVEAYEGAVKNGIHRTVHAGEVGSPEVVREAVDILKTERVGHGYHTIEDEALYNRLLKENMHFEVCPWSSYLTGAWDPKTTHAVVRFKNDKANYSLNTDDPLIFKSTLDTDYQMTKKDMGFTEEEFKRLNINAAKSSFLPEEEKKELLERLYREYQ

[3] = biological target: T4, ADA in human erythrocytes (Homo sapiens, UniProt P00813); experiment: Inhibition of ADA-catalyzed deamination of cordycepin in human erythrocytes; format: biochemical
T4 sequence (P00813 1-363): T2 sequence (P00813 1-363)
Outline: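 Human erythrocytes were incubated with cordycepin in 400 mmol/L sodium acetate buffer, pH 5.8, at 37°C after a 3 min preincubation. Inhibitors were present and cordycepin concentrations were varied. Reactions were stopped with acetonitrile and centrifuged. 3′-Deoxyinosine was quantified by reversed-phase HPLC (6% acetonitrile, 1.0 mL/min, 260 nm). Inhibition type and Ki were derived from Dixon plots.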

Compound: Nc1ncnc2c1ncn2[C@@H]1O[C@H](CO)C[C@H]1O [Cordycepin, 3′-deoxyadenosine]
cell viability of the Jurkat cells (Jurkat cells; cordycepin alone): concentration-dependently decreased the cell viability

Compound: OC[C@H]1O[C@@H](n2cnc3c2NC=NC[C@H]3O)C[C@@H]1O [Pentostatin]
effect on the cytotoxic effect of cordycepin (Jurkat cells; Jurkat cells cotreated with cordycepin and 50 μmol/L inhibitor): stronger cytotoxicity

Compound: O=c1c(O)c(-c2cc(O)c(O)c(O)c2)oc2cc(O)cc(O)c12 [myricetin]
inhibition at 100 µM [2]: 0 to 10%

Compound: O=c1c(O)c(-c2ccc(O)c(O)c2)oc2cc(O)cc(O)c12 [quercetin]
inhibition at 100 µM [2]: 0 to 10%

Other lines, results leading:

deamination activity toward the substrate in ADA2-expressing HEK293 cells (human ADA2): comparable to those in Mock cells
Compound: Nc1ncnc2c1ncn2[C@H]1C[C@H](O)[C@@H](CO)O1 [2′-deoxyadenosine]

inhibition of deamination of cordycepin in Jurkat cell homogenates [1]: moderately | Ki ([2]; mouse erythrocytes, substrate 2′-deoxyadenosine, Dixon plot): 197 µM | Ki ([2]; mouse erythrocytes, substrate adenosine, Dixon plot): 371 ± 10.1 µM | Ki ([2]; mouse erythrocytes, substrate cordycepin, Dixon plot): 58.8 ± 0.7 µM | inhibition of cordycepin deamination in the erythrocytes (in words) ([2]; erythrocytes, 100 μmol/L cordycepin, 100 μmol/L inhibitor, 37°C (Fig.4)): moderately inhibited | inhibition pattern against the cordycepin deamination ([2]; mouse erythrocytes, Dixon plot): competitive | inhibition at 100 µM [2]: 20% | Ki [3]: 168 ± 22.4 µM | inhibition pattern against the cordycepin deamination ([3]; human erythrocytes, Dixon plot): competitively
Compound: C[C@@H]1O[C@@H](O[C@H]2[C@H](Oc3cc(O)c4c(c3)O[C@H](c3ccc(O)cc3)CC4=O)O[C@H](CO)[C@@H](O)[C@@H]2O)[C@H](O)[C@H](O)[C@H]1O [Naringin, naringin]

deamination activity toward the substrate in ADA2-expressing HEK293 cells (human ADA2): comparable to those in Mock cells
Compound: Nc1ncnc2c1ncn2[C@@H]1O[C@H](CO)[C@@H](O)[C@H]1O [adenosine]

inhibition at 100 µM [2]: 0 to 10%
Compound: O=c1c(O)c(-c2ccc(O)cc2)oc2cc(O)cc(O)c12 [kaempferol]

inhibition at 100 µM [2]: 0 to 10%
Compound: O=C1C[C@@H](c2ccc(O)cc2)Oc2cc(O)cc(O)c21 [naringenin]
